Screens (PubChem BioAssay)
The list is not random: actives were taken first. Their share in the collection is about 27%.
CYP2C9 activ: activators of human CYP2C9 | recombinant CYP2C9, luciferin-H conversion, luminescence; stronger effect = higher value; factor 1 = untreated enzyme, 0 = blocked | actives 1.4% (n = 96,000) | AID 1024 | P11712 | activation factor at 5 µM;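 active = activation factor of 2 or more for CYP2C9 at a 5 µM dose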;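 note: 0 = sulfaphenazole-blocked wells and 1 = vehicle-only wells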
CYP2C9 inh: blocks human cytochrome P450 2C9 | P11712 | inhibition, % at 5 µM | actives 20% (n = 96,000) | CYP2C9 Supersomes, luciferin-H conversion, luminescence | AID 777;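 active = blocking of liver enzyme CYP2C9 beyond about 50% at 5 µM, limit read from the data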
CYP2C19 inhib: blocks human cytochrome P450 2C19. AID 778. actives 21% (n = 96,000). CYP2C19 Supersomes, luciferin-H EGE luminescence, 30 min. inhibition, % at 5 µM;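 active = CYP2C19 inhibition above a set limit at 5 µM in the primary screen, cut at about 50% in these data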;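 note: plate controls were negative control wells for no effect and 2.5 mM tranylcypromine positive control for full effect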
Target sequence (P33261 whole entry, looked up): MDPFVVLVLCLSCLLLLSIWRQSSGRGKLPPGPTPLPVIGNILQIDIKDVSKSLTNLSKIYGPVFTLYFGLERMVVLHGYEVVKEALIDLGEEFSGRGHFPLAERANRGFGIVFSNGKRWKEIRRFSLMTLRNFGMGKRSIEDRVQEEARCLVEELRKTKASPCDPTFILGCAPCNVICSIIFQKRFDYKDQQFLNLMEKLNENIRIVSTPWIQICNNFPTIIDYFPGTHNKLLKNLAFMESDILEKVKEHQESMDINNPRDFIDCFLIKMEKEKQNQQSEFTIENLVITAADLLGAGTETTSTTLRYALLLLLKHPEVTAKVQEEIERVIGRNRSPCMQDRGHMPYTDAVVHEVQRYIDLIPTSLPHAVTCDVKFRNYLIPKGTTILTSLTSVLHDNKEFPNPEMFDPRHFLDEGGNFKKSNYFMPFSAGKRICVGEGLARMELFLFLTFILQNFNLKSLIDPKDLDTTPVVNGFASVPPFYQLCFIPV
CYP2C19 activ: cytochrome P450 2C19 (human) activation; activation factor at 5 µM; 96,000 tested, under 10 active; recombinant CYP2C19, luciferin-H EGE luminescence; stronger effect = higher value; 0 = fully inhibited enzyme, 1 = untreated enzyme; P33261; AID 1025;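 active = activation factor of at least 2 at 5 µM in the primary screen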;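 note: 0 = wells with 2.5 mM tranylcypromine and 1 = vehicle-only wells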
Cav32 inh: inhibitors of human Cav3.2 T-type calcium channel; B-score at 10 µM; Cav3.2-expressing cells, Fluo-4 calcium fluorescence FDSS; stronger effect = lower value; O95180; actives 4% (n = 100,000); AID 449739;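 active = single-dose well whose peak fluorescence ratio is a statistical outlier from its plate by either plate-standardised score or position-corrected B-score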
HIV Rev-RRE inh: inhibitors of HIV-1 Rev-RRE RNA interaction. P05866. Rev peptide-RRE RNA binding, FRET. inhibition, % at 8 µM. actives 0.79% (n = 97,000). AID 704;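 active = inhibition above the screen-wide mean plus 3 SD, cut at about 35% in these data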;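 note: 0% = median DMSO wells and 100% = median Neomycin B control wells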
Target sequence (P05866 whole entry, looked up): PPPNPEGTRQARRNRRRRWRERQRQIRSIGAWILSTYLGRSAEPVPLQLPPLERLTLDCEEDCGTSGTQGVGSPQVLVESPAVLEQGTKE
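Assay system: labelled RRE RNA duplex and labelled Rev peptide / Medium: HEPES pH 7.5 salt buffer with EDTA / Reagent: labelled Rev peptide / Schedule: 5 + 15 min at 25 °C / Signal: FRET, excitation 480 nm, emission 540 nm donor and 671 nm acceptor / Benchmarks: DMSO and neomycin B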
* marks the source's active call; other numbers are inactive results; x = no result given.

SMILES	CYP2C9 activ	CYP2C9 inh	CYP2C19 inhib	CYP2C19 activ	Cav32 inh	HIV Rev-RRE inh
COc1cc(CN2CC(C)OC(C)C2)cc(OC)c1 (configuration not stated)	x	x	x	x	0.95	3
O=c1oc2ccccc2n1CSC1=NCCS1	0.6	45	88*	0.1	0.77	5
O=c1cc(-c2ccc(O)c(O)c2)oc2cc(O)c(C3OC(CO)C(O)C(O)C3O)c(O)c12 (configuration not stated)	x	x	x	x	0.83	x
CCOc1cc(/C=N/NC(=O)COc2ccc(Cl)cc2)ccc1OS(=O)(=O)c1ccccc1	0.6	37	82*	0.2	-2.2	10
CN1CCN(CC(=O)N2c3ccc(S(=O)(=O)NCCNC(=O)OC(C)(C)C)cc3C(=O)Nc3cccnc32)CC1	x	x	x	x	-0.78	x
O=C(Cn1c(=O)n(Cc2ccccc2)c(=O)c2ccccc21)NCc1ccco1	0.8	25	52*	0.5	-0.19	4
C/C(=N\NC(=O)C1CC1c1ccccc1)c1cccs1 (configuration not stated)	0.5	51*	88*	0.1	-0.28	-2
CCOc1cc(-c2nn3cnnc3s2)cc(OCC)c1OCC	0.9	12	31	0.7	-0.43	-4
O=C(Oc1ccc2[nH]cc(CCN3C(=O)c4ccccc4C3=O)c2c1)c1ccco1	0.2	76*	24	0.8	-1.9	-1
O=C(Cc1sc(-c2ccccc2Cl)nc1-c1ccccc1)Nc1ccccc1	0.6	37	25	0.8	0.37	17
COc1ccc(N2CCN(CCNC(=O)c3c(C)cc(=O)oc3C)CC2)cc1	0.6	38	-5	1	0.29	-2
COc1ccc(CC(=O)N2CC(C)CC(C)C2)cc1 (configuration not stated)	1	-3	41	0.6	1.9	1
COc1ccc(CC(=O)NNC(=S)Nc2ccc(Br)cc2)cc1	0.5	52*	42	0.6	-2.1	1
O=C(O[C@@H]1OC2COC(=O)c3cc(O)c(O)c(O)c3-c3c(cc(O)c(O)c3O)C(=O)O[C@@H]([C@H]1O)[C@@H]2O)c1cc(O)c(O)c(O)c1	x	x	x	x	-0.68	x
CCC(OC(=O)c1cc2sccc2n1C)C(=O)NCC1CCCO1 (configuration not stated)	0.9	11	25	0.8	0.39	-6
O=C(Nc1ccc2c(c1)OCO2)c1cc2nc(C3CC3)cc(C(F)(F)F)n2n1	0.8	21	18	0.8	0.57	-2
Cc1ccc(OCC(O)CN2CCN(c3ccccc3)CC2)cc1 (configuration not stated)	1.2	-20	-2	1	-0.46	9
CCOc1cc(S(=O)(=O)NCCN2CCOCC2)c(C)cc1C	2.1*	-106	75*	0.2	-0.045	6
CCCCC1=CC2=CC(=O)C(C)(OC(=O)c3ccc(Cl)nc3)C(=O)C2=CO1 (configuration not stated)	x	x	x	x	0.0075	x
COc1ccccc1C/C(N)=N/OC(=O)COc1ccc(C)cc1C	x	x	x	x	-1.9	17
CCCCCc1c(O)nc(SCC(=O)O)[nH]c1=O	x	x	x	x	x	9
O=C(O)c1ccc2c(c1)C(=O)N(C(Cc1ccc(O)cc1)C(=O)O)C2=O (configuration not stated)	1	-4	2	1	0.61	5
CO/N=C/c1ccc(Sc2ccccc2N)c([N+](=O)[O-])c1	0.3	69*	74*	0.3	-1.4	12
O=S(=O)(NCc1ccccc1)c1cnc[nH]1	0.1	95*	62*	0.4	0.12	3
COC(=O)c1ccc(C(=O)OC)c(NS(=O)(=O)c2ccc(NC(C)=O)cc2)c1	0.1	90*	62*	0.4	0.18	x
SMILES	CYP2C9 activ	CYP2C9 inh	CYP2C19 inhib	CYP2C19 activ	Cav32 inh	HIV Rev-RRE inh
c1ccc(-c2nnc(OCCN3CCOCC3)c3ccccc23)cc1	1.1	-9	38	0.6	0.54	-1
COC(=O)C(CCCCNC(=O)OCc1ccccc1)NC(=O)CN (configuration not stated)	0.6	44	51*	0.5	0.7	3
CC1CCN(c2ccccc2NC(=S)NC(=O)c2cccs2)CC1	0.8	20	-14	1.1	-6.3*	-1
COc1ccc(-c2noc(CCC(=O)NCCN(C)Cc3ccccc3)n2)cc1	0.7	35	44	0.6	0.81	4
CSCC[C@H](NC(=O)OC(C)(C)C)c1nnc(SCc2cccc(F)c2)o1	0.3	69*	80*	0.2	-2.6	2
COc1ccc(CC(=O)Nc2oc(-c3ccccc3)c(-c3ccccc3)c2C#N)cc1OC	x	x	x	x	-5.6*	-3
Cc1nnc(NC(=O)COc2ccc3c(C)cc(=O)oc3c2)s1	0.3	73*	27	0.7	x	7
COC(=O)c1cc(Br)c(=O)n(Cc2ccc3c(c2)OCO3)c1	0.2	80*	87*	0.1	0.081	7
O=C(CCCN1C(=O)c2ccccc2C1=O)N1CCCCC1	x	x	x	x	0.11	0
COCCN(CCOC)c1ncc(Cl)c(C(=O)c2c(C)cc3ccccn23)n1	1.6	-59	90*	0.1	-1.4	8
COC(=O)c1cc(=O)c2ccc(OC)cc2o1	1	-4	13	0.9	x	x
CCCn1c(SCC(=O)Nc2ccc3c(c2)OCCO3)nnc1-c1ccco1	0.1	92*	73*	0.3	-0.0022	4
CC(=O)Nc1cc(-c2nn(C)c(=O)c3ccccc23)ccc1N1CCCCC1	0.4	57*	20	0.8	-0.016	8
COC(=O)c1ccc(Nc2cc(C)nc3ncnn23)cc1	1	-2	-16	1.2	0.027	7
OCC[C@@H]1C[C@@H](O)[C@H](O)[C@]2(CCCO2)O1	x	x	x	x	0.2	x
O=C(O)C[C@H]1c2ccc(C(F)(F)F)cc2S(=O)(=O)N1C1CCCCC1	x	x	x	x	1.1	x
Clc1ccc(-c2cc(CSc3ccccc3)on2)cc1	0.8	23	37	0.6	0.0016	7
O=C(NCc1ccco1)c1ccc2c(c1)C(=O)N(Cc1ccccc1)C2=O	0.8	22	19	0.8	-4.7*	9
Cc1ccc(N2CCN(S(=O)(=O)N3CCCCCC3)CC2)cc1Cl	0.6	37	49	0.5	-1.5	1
CCOC(=O)/C=C1\SCC(=O)N1CC(=O)NC(C)C	1.1	-6	25	0.8	0.3	9
CCOC(=O)C1=C(CNCc2ccc(C)cc2)NC(=O)NC1c1ccc(OC)cc1 (configuration not stated)	0.8	24	22	0.8	-4.7*	3
Cc1ncc(CC(=O)n2cc(C(=O)c3cc(F)ccc3O)cn2)s1	0.9	6	-9	1.1	-3.4*	3
COC(=O)c1ccc(CS(=O)(=O)c2ccc(C)cc2)cc1	0.4	58*	32	0.7	0.17	0
